Assay outcomes: PubChem, several laboratories
UCH37 inh – inhibitors of human deubiquitinating enzyme UCH37 | Q9Y5K5 | purified proteasome/UCH37, Ub-AMC cleavage fluorescence | inhibition, % (test concentration not listed) | 0.33% of 330,000 active | AID 588478;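 active = mean inhibition over replicate wells above about 20%, limit read from the data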;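 note: 0% = compound-free wells with enzyme and 100% = wells lacking proteasome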
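Material: human UCH37 enzyme supplied as purified proteasome complex. Measure: % inhibition of Ub-AMC cleavage fluorescence. Medium: pH 7.4 Tris-HCl (50 mM) with ovalbumin, ATP-MgCl2, DTT. Times: 30 min preincubation with enzyme, 25 min cleavage at room temperature. Detection: AMC fluorescence intensity at 355/460 nm.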
ATG4B inhibitor – ATG4B (human) cysteine protease inhibition | inhibition, % at 8.33 µM | 0.51% of 340,000 active | ATG4B cleavage of LC3-PLA2, NBD-HPC fluorescence, 1 h | Q9Y4P1; in the data active = inhibition above about 40%
Target sequence (Q9Y4P1 whole entry, looked up): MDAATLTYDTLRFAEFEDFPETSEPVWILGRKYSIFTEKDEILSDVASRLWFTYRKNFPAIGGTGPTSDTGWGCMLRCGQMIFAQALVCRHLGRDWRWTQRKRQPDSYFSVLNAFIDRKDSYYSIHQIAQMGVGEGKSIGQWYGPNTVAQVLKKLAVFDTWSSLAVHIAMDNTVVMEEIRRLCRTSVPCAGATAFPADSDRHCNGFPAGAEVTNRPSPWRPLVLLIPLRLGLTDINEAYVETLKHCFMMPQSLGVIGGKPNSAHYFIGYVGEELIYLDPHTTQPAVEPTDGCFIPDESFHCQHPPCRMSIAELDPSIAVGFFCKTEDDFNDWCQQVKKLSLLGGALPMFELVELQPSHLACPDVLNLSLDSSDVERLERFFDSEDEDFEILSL
NALP3 yeast inh – blocks the NALP3 inflammasome reconstituted in yeast | Yeast reconstituted NLRP3/ASC/caspase-1, beta-gal luminescence, 24 h | 0.39% of 330,000 active | inhibition, % at 10 µM;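 active = inhibition of 50% or more; inactive = inhibition below 50%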;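 note: plate controls were induced DMSO wells for no effect and uninduced yeast grown without galactose for full effect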
ALR inh – inhibitors of human sulfhydryl oxidase ALR | AID 485317 | P55789 | inhibition, % (no concentration beside the values) | 3.8% of 290,000 active | purified ALR, DTT oxidation, H2O2 HRP-luminol luminescence;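 active = mean replicate inhibition above about 79%, with every replicate also reaching it, limit read from the data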
Target sequence (P55789 whole entry, looked up): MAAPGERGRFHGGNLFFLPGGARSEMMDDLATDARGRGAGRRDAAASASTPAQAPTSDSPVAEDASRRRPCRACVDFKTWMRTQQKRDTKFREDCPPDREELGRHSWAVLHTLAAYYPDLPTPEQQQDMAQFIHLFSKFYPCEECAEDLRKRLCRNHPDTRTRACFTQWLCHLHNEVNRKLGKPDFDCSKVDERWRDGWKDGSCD
NALP1 yeast inh – blocks the NALP1 inflammasome reconstituted in yeast | inhibition, % at 10 µM | S. cerevisiae NALP1/ASC/caspase-1 growth, X-gal OD620, 72 h | 0.61% of 280,000 active | AID 2071; in the data active = inhibition mostly above about 24%, no sharp cut-off; inactive = mostly below about 32%
Calb FLC – C. albicans growth modulation with fluconazole; C. albicans CaCi-2 + fluconazole, Alamar Blue growth, 48 h; growth inhibition, % (no concentration beside the values); 0.57% of 300,000 active; AID 1979;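 active = growth inhibition above about 58% in most replicates, limit read from the data, passing the limit was not always enough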;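 note: all wells also contain fluconazole at 8 µg/ml as a sub-toxic cotreatment; 0% = median of DMSO wells and 100% = median of geldanamycin control wells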
Starred values were filed as active, the others as inactive; i = inactive; ? = inconclusive; · = no result given. The list is not random: actives were taken first. Their share in the collection is about 4.8%.

SMILES	UCH37 inh	ATG4B inhibitor	NALP3 yeast inh	ALR inh	NALP1 yeast inh	Calb FLC
C=CCNCCCOc1ccc(Cl)cc1Br	0	-6	9	-15	46*	2
Cc1ccnn1CC(=O)NN=Cc1cn[nH]c1-c1ccc(F)cc1	6	·	·	·	·	·
COCC(C)N=C1NN=C(c2ccc(NC(C)=O)cc2)CS1 (configuration not stated)	6	-4	10	98*	-8	26
CCC(O)(CC)C(=O)NN=Cc1cc(Br)cc(Br)c1O	-22	·	·	·	·	·
CC1CCC/C(=C\Nc2ccc(O)cc2)C1=O (configuration not stated)	15	-2	-12	99*	-2	2
COc1ccc(CCNC(=O)CN(c2ccccc2OC)S(C)(=O)=O)cc1	0	-5	2	-13	30*	4
COc1cccc(/C=N/Nc2cc(N3CCOCC3)ncn2)c1O	·	0	45	-5	-10	98*
COCCn1cc(C(=S)N2CCOCC2)c2ccccc21	7	-4	0	6	33*	?
Cn1c(SCC(=O)NCCc2ccccc2)ncc(C(=O)Nc2ccccc2)c1=O	-58	0	23	0	·	2
O=C(CCC(=O)Nc1ccc(F)cc1)NN=Cc1cccc(Br)c1	0	·	·	·	·	·
CNC(=O)c1cc(Nc2nnc(-c3ccc(O)cc3)c3ccccc23)ccc1OC	-3	-8	13	98*	9	17
O=C1C2C3C=CC(C3)C2C(=O)N1c1ccc2ccccc2n1 (configuration not stated)	32*	2	13	2	0	-7
CC(C)c1nc2ccc(Br)cn2c1NC1CCCC1	-1	3	22	99*	10	8
CC(=O)NS(=O)(=O)c1ccc(Nc2ccc([N+](=O)[O-])c3nonc23)cc1	25*	5	23	-20	·	5
O=C(Nc1ccc2oc(=O)ccc2c1)c1cc2ccccc2o1	-2	-2	-16	5	5	3
CCOc1ccc(NCc2cccn2-c2nnc(N3CCC(C(=O)NCCCN4CC(C)CC(C)C4)CC3)s2)cc1 (configuration not stated)	·	9	12	100*	-5	1
O=C(CCS(=O)(=O)c1ccccc1)Nc1ncc([N+](=O)[O-])s1	11	-3	-3	-2	-20	99*
Cc1ccc(SCCNC(=O)/C=C/c2ccc(Cl)cc2)cc1	1	10	19	1	10	9
Cc1ccc(NC(=O)CNC(=O)c2ccc(Oc3ccccc3)cc2)nc1	-2	6	37	-8	·	89*
CCCCCCc1c(O)nc(SCC(=O)O)[nH]c1=O	6	-7	·	17	33*	-8
O=C(Nc1cccc2ccccc12)c1ccc(Cn2cc(Cl)cn2)cc1	1	-8	48	-18	8	-3
CC1CCN(C(=S)c2ccc(O)cc2)CC1	1	-9	6	96*	2	-16
C=CCn1c(CCn2c3ccccc3c3ccccc32)n[nH]c1=S	0	6	12	41	1	-2
O=C1NC2(CCCCC2)C(=O)N1N=Cc1ccccc1Br	5	·	·	·	·	·
O=C(NC(=S)Nc1ccccc1)c1cc([N+](=O)[O-])ccc1N1CCOCC1	7	-17	23	-13	26*	-5
SMILES	UCH37 inh	ATG4B inhibitor	NALP3 yeast inh	ALR inh	NALP1 yeast inh	Calb FLC
O=C(N/N=C/c1c(O)n(-c2ccc(Cl)cn2)c(=O)c2ccccc12)C1CC1	-3	1	-1	95*	31	19
COc1ccc(N2CCN(CC(O)COCCOc3ccc(Br)cc3)CC2)cc1 (configuration not stated)	0	4	28	97*	22	6
CCCN(C(=O)/C=C/c1ccco1)c1c(N)n(Cc2ccccc2)c(=O)[nH]c1=O	7	-2	23	-20	6	-3
CCOC(=O)NN=Cc1cc(C)n(-c2cccc3ccccc23)c1C	1	·	·	·	·	·
Oc1ccc(/C=N/N=C/c2ccc(O)c(O)c2)cc1O	·	-3	23	99*	-23	-3
Cc1ccc(CSc2nnc(SCC(=O)NN=Cc3ccc(C(=O)O)cc3)s2)cc1	1	·	·	·	·	·
OC(CSc1ccc(F)cc1)CN1CCN(c2ccccc2)CC1 (configuration not stated)	0	3	21	87*	22	-1
CCOc1cc(/C=C(\C#N)c2[nH]nc(N)c2C#N)ccc1O	·	-2	-8	99*	12	0
COc1cc(O)c(C(CCN2CCCC(C)C2)c2ccc(N(C)C)cc2)c(OC)c1 (configuration not stated)	4	-9	17	98*	9	-24
COc1cc(C=NNC(=O)CCn2nc(C)cc2C)ccc1O	-3	·	·	·	·	·
C/C(=N\Nc1ccc(Cl)cc1)c1ccccn1	·	-5	9	100*	9	3
COC(=O)Cc1[nH]nc2c1C(c1ccc(O)c(OC)c1)C(C#N)=C(N)O2 (configuration not stated)	3	4	-19	99*	·	15
CC(=NNC(=O)CSc1nc2nc(C)cc(C)n2n1)c1ccccc1	6	·	·	·	·	·
CCCn1c(=O)c(C(=O)Nc2ncccc2C)c(O)c2ccccc21	2	-10	10	0	33*	-2
O=C(CCN1CCN(C(c2ccccc2)c2ccccc2)CC1)N/N=C/c1ccc(O)cc1	·	-7	15	98*	28	-15
CCc1nnc2n1N=C(c1ccc([N+](=O)[O-])cc1)CS2	5	-5	12	97*	-13	4
COc1cc(C(Nc2ccccn2)c2ccc3ccc(C)nc3c2O)cc(OC)c1O (configuration not stated)	3	-4	5	-13	-10	113*
COC(=O)COc1ccc2c(=O)c(-c3ccccc3)coc2c1	-1	-9	11	-6	10	13
Cc1cc(C=NNC(=O)c2nn(C)cc2Cl)c(C)n1-c1cccc(Br)c1	1	·	·	·	·	·
Nc1cc(C(=O)OCC(=O)N2CCOCC2)ccc1Cl	-27	-7	18	-12	12	4
COc1ccc2[nH]c(=O)c(CN(C(=O)c3ccccn3)C3CCCCC3)cc2c1	-38	1	22	99*	3	2
CCCCNC(=O)c1onc(CSc2ccccc2)c1C(=O)O	3	-4	18	19	-12	-3
CC(=NNC(=O)C1COc2ccccc2O1)c1cc2ccccc2o1 (configuration not stated)	0	·	·	·	·	·
CCOc1ccc(NC2c3ccccc3C(=O)N2Cc2ccc3c(c2)OCO3)cc1 (configuration not stated)	4	6	5	·	-13	6
